Records with an inconclusive call do not appear.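 How the source made its calls, unless noted: active means cell viability at or below a set limit in both duplicate runs, the limit being the all-compound median minus 4 SD (cut at about 23% in these data, passing the limit was not always enough); inconclusive means no clear call, values can overlap the other calls; inactive means the rest.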
Tests used:
[1] = S. cerevisiae growth inhibition in permissive medium (OD615), pilot counter-assay for S. cerevisiae lifespan shortening project, permissive growth control (AID 705;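 active means growth inhibition above 25% in both replicates, a cutoff set 3 SD above the mean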); details: OD615, 24 h, at 10 µM, stronger effect = higher value
Procedure, shortened: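 assay system = Saccharomyces cerevisiae strain carrying genetically modified DeaD replicative-lifespan system | medium = SC raffinose/galactose permissive medium | dosing = 10 µM single dose, 0.25% DMSO | schedule = 24 h compound exposure at 30 °C after 4 h pre-growth | measured by = OD at 615 nm | read-out basis = growth inhibition from lowered OD615 after 24 h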

[2] = S. cerevisiae growth inhibition in restrictive medium, OD615, pilot screen, restrictive growth control, yeast lifespan reduction project (AID 706;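 active means growth inhibition above a set limit, 3 SD over mean compound inhibition, in both replicates, cut at about 43% in these data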;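 further: modified DeaD lifespan yeast strain shifted to restrictive glucose medium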); details: OD615, 48 h, at 10 µM, stronger effect = higher value
Procedure, shortened: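 Buffer or medium: CSMM-D glucose medium. Material: genetically modified Saccharomyces cerevisiae, DeaD replicative lifespan assay strain. Times: 48 h compound exposure at 30 °C. Measured by: optical density at 615 nm.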

[3] = doxorubicin toxicity protection in MRP-1 cells – H69AR cells, CellTiter-Glo, duplicate, MRP-1 activator project, pilot screen (AID 807;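 active means viability increase at or above a cutoff of the median across tested compounds plus 3 SD, cut at about 8.5% in these data, passing the limit was not always enough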;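 further: compound pretreatment 18-22 h then 72 h combined with doxorubicin; 0% = doxorubicin alone and 100% = vehicle without doxorubicin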); details: H69AR viability with doxorubicin, CellTiter-Glo luminescence; at 10 µM; stronger effect = higher value
[4] = viability of HCT116 without oncogenic beta-catenin – human colon tumor cells, pilot screen (AID 823); details: HCT116 beta-catenin knockout viability, CellTiter-Glo, 60 h; at 10 µM; stronger effect = lower value;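 further: 0% = wells killed by 20 µM Hyamine and 100% = untreated DMSO cell wells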
[5] = viability of PTEN-null HCT116 cells – cell-based, HCT116 clonal line, CellTiter-Glo, pilot screen (AID 824;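 active means viability at or below 27.92% in each of two runs, the all-compound median minus 4 SD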;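 further: 0% = 20 µM Hyamine control and 100% = vehicle cell control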); details: HCT116 PTEN-deleted viability, 60 h, at 10 µM, stronger effect = lower value
[6] = RAM pathway blockade in budding yeast – dse1pr::URA3 reporter, 5-FOA selection, pilot screen (AID 869;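 active means inhibition over a set limit, the all-compound mean plus 3 SD, in both replicate runs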;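 further: 0% = DMSO wells with no growth and 100% = 10 µM 1-NA-PP1 with full growth; RAM network block rescues cells from 5-FOA so hits raise OD615 growth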); details: S. cerevisiae dse1pr::URA3 5-FOA growth, OD615, 2 d; at 10 µM; stronger effect = higher value; strain carries analog-sensitive mutant Cbk1 kinase
[7] = RAM signaling pathway blockade in yeast – S. cerevisiae, Pdr1DBD-CYC8 efflux-inhibited sensitized strain, primary screen (AID 1298;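 active means RAM network inhibition above 8.4% in each of two replicates, 3 SD over the compound average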;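 further: 0% = DMSO untreated cells without growth and 100% = 10 µM 1-NA-PP1 full growth; higher means more yeast growth rescued from 5-FOA killing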); details: S. cerevisiae cbk1-as DSE1-URA3 strain, 5-FOA growth OD615, 2 d; at 50 µM; stronger effect = higher value

Cn1c(=O)oc2cc(S(=O)(=O)NCCN3CCN(c4ccccc4F)CC3)ccc21
inactive: growth inhibition [1] -14.7% | growth inhibition [2] 0.235% | viability increase [3] -2.88% | viability [4] 100% | viability [5] 88.8% | inhibition [6] 0.835% | RAM network inhibition [7] 1.48%

CCCN(CCC)S(=O)(=O)c1cc(Br)cc2c1N(C(=O)CC)CC2
inactive: growth inhibition [1] -8.33% | growth inhibition [2] -21.3% | viability increase [3] -4.77% | viability [4] 65.9% | viability [5] 69.7% | inhibition [6] 0.885% | RAM network inhibition [7] 4.71%

Cc1ncc(CO)c2cc(S(=O)(=O)c3ccc(F)cc3)c(=O)oc12
inactive: growth inhibition [1] -11.8% | growth inhibition [2] -4.46% | viability increase [3] -0.48% | viability [4] 104% | viability [5] 96.7% | inhibition [6] 0.14% | RAM network inhibition [7] 1.42%

O=C(NCc1ccco1)c1ccc(Br)c(S(=O)(=O)N2CCCCC2)c1
inactive: growth inhibition [1] 2.44% | growth inhibition [2] -6.06% | viability increase [3] -2.69% | viability [4] 88.8% | viability [5] 88.1% | inhibition [6] 2.61% | RAM network inhibition [7] 4.59%

CCc1noc2c1/C(=N\O)CC(c1ccccc1)C2 (stereo not drawn)
inactive: growth inhibition [1] 0.555% | growth inhibition [2] 4.22% | viability increase [3] 2.87% | viability [4] 83.3% | viability [5] 84.8% | inhibition [6] 1.78% | RAM network inhibition [7] -1.18%

O=C1c2ccccc2C(Nc2ccc(Cl)cn2)N1c1ccccn1 (stereo not drawn)
inactive: growth inhibition [1] -15.4% | growth inhibition [2] 0.32% | viability increase [3] -4.01% | viability [4] 75.1% | viability [5] 81.1% | inhibition [6] 2.39% | RAM network inhibition [7] 8.97%

CC1(C)CC(=O)C=C(NCCCNC2CCCCC2)C1
inactive: growth inhibition [1] -9.9% | growth inhibition [2] -7.88% | viability increase [3] -2.17% | viability [4] 96.5% | viability [5] 93% | inhibition [6] 0.125% | RAM network inhibition [7] 1.72%

Fc1cc2nc(-c3ccncc3)[nH]c2cc1F
inactive: growth inhibition [1] -7.19% | growth inhibition [2] -19.1% | viability increase [3] -1.54% | viability [4] 109% | viability [5] 94.6% | inhibition [6] 0.625% | RAM network inhibition [7] 2.24%

COc1cccc(-c2nc(CS(=O)CC(=O)NC3CC3)c(C)o2)c1 (stereo not drawn)
inactive: growth inhibition [1] 1.62% | growth inhibition [2] 14.2% | viability increase [3] -2.91% | viability [4] 101% | viability [5] 101% | inhibition [6] 0.52% | RAM network inhibition [7] 0.14%

CCOC(=O)C1CCCN(C(=O)N2CCOCC2)C1 (stereo not drawn)
inactive: growth inhibition [1] -4.19% | growth inhibition [2] -5.3% | viability increase [3] -0.82% | viability [4] 97.6% | viability [5] 99.1% | inhibition [6] -0.095% | RAM network inhibition [7] 0.21%

Cc1ccccc1-n1nc(-c2ccc(N)cc2)cc1N
inactive: growth inhibition [1] 3.39% | growth inhibition [2] 2.1% | viability increase [3] -2.52% | viability [4] 101% | viability [5] 94.7% | inhibition [6] 0.8% | RAM network inhibition [7] 2.8%

Cn1c(Cn2c(=O)sc3ccccc32)nnc1SCC(=O)N1CCOCC1
inactive: growth inhibition [1] -13.2% | growth inhibition [2] -28% | viability increase [3] -1.17% | viability [4] 103% | viability [5] 99.2% | inhibition [6] 2.92% | RAM network inhibition [7] 3.55%

CC1CCCCC1NC(=O)C1CCN(C(=O)c2sccc2-n2cccc2)CC1 (stereo not drawn)
inactive: growth inhibition [1] -4.95% | growth inhibition [2] -6.6% | viability increase [3] -1.22% | viability [4] 105% | viability [5] 94.8% | inhibition [6] 2.28% | RAM network inhibition [7] 4.86%

CCC(NC(=O)c1ccccc1NC(=O)c1ccco1)C(=O)NC1CCCCC1 (stereo not drawn)
inactive: growth inhibition [1] -4.2% | growth inhibition [2] 7.98% | viability increase [3] -2.29% | viability [4] 89.1% | viability [5] 98.3% | inhibition [6] 1.35% | RAM network inhibition [7] 2.08%

CC(=O)C(C)Oc1ccc2c3c(c(=O)oc2c1)CCCC3 (stereo not drawn)
inactive: growth inhibition [1] -6.26% | growth inhibition [2] 9.38% | viability increase [3] 0.37% | viability [4] 93% | viability [5] 91.1% | inhibition [6] 2.3% | RAM network inhibition [7] 0.72%

CCCC(=O)NCCCc1nc2ccccc2n1C
inactive: growth inhibition [1] -3.69% | growth inhibition [2] -0.54% | viability increase [3] -1.21% | viability [4] 97.1% | viability [5] 105% | inhibition [6] -0.03% | RAM network inhibition [7] 2.78%

Cc1cc(-c2c(C)n([O-])c(C)c(C)[n+]2=O)ccc1F
inactive: growth inhibition [1] -10.8% | growth inhibition [2] -3.75% | viability increase [3] 0.1% | viability [4] 102% | viability [5] 98.2% | inhibition [6] 1.03% | RAM network inhibition [7] 0.32%

COCCNC(=O)Cn1cnc2c1c(=O)n(C)c(=O)n2C
inactive: growth inhibition [1] -16.3% | growth inhibition [2] -12.6% | viability increase [3] -0.95% | viability [4] 97.6% | viability [5] 98.3% | inhibition [6] 1.23% | RAM network inhibition [7] 3.4%

C=CCNC(=O)c1ccc(C)cc1Cl
inactive: growth inhibition [1] -13.3% | growth inhibition [2] -2.44% | viability increase [3] -0.26% | viability [4] 95.5% | viability [5] 94.5% | inhibition [6] 1.02% | RAM network inhibition [7] 1.37%

CCOc1ccc(C2CC(c3cccc(Cl)c3)n3nc(N)nc3N2)cc1 (stereo not drawn)
inactive: growth inhibition [1] 5.36% | growth inhibition [2] 7.05% | viability increase [3] -0.08% | viability [4] 92% | viability [5] 88.2% | inhibition [6] 1.14% | RAM network inhibition [7] 9.61%

CC(C)(C)SCCNS(=O)(=O)c1ccccc1
inactive: growth inhibition [1] -8.9% | growth inhibition [2] 6.57% | viability increase [3] -0.28% | viability [4] 99.8% | viability [5] 93.4% | inhibition [6] 2.52% | RAM network inhibition [7] 3.01%

O=C1CC(c2ccccc2)CC(O)=C1C=NCCN1CCNCC1 (stereo not drawn)
inactive: growth inhibition [1] -21.5% | growth inhibition [2] -14.2% | viability increase [3] 1.22% | viability [4] 99.2% | viability [5] 98.1% | inhibition [6] -0.42% | RAM network inhibition [7] -1.05%

CC(=O)N1CCc2cc(C(=O)CN3CCN(c4ccccc4F)CC3)ccc21
inactive: growth inhibition [1] -7.16% | growth inhibition [2] -7.33% | viability increase [3] -3.19% | viability [4] 93.7% | viability [5] 88% | inhibition [6] 2.17% | RAM network inhibition [7] 2.34%

CC(=O)N1CCc2cc(S(=O)(=O)Nc3ccccc3N3CCN(C)CC3)ccc21
inactive: growth inhibition [1] -7.73% | growth inhibition [2] -1.75% | viability increase [3] -1.49% | viability [4] 94.8% | viability [5] 85.8% | inhibition [6] 1.71% | RAM network inhibition [7] 0.62%

From PubChem BioAssay
